Test system: Mus musculus
Assay: Ability to cause […] in mice represented as no. of counts for each animal for a total of 90 min when 100 mg/kg dose was administered intraperitoneally
Type: functional
Conditions: route intraperitoneal
How it was run: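 Mice given the compound intraperitoneally at 100 mg kg-1, dissolved in distilled water; controls received 0.2 mL normal saline. Each mouse was placed on an electronic activity monitor and its counts were recorded for 90 min after injection. Counts per minute were taken as total counts divided by 90. Six animals per group, mean ± SEM, groups compared by Duncan's multiple-range test. Experiments were run between 13.00 and 17.00 h at 20-24 °C.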

Row | SMILES | Counts [min⁻¹]
1 | CN(C)C1(C)C(=O)CCc2ccccc21 (stereo unspecified) | 22.9
2 | CC1(N2CCCCC2)C(=O)CCc2ccccc21 (stereo unspecified) | 4.4
3 | CNC1(C)c2ccccc2CCC1O (stereo unspecified) | 20.2
4 | CC1(N)C(=O)CCc2ccccc21 (stereo unspecified) | 27.2
5 | CN(C)C1(C)CCc2ccccc2C1=O (stereo unspecified) | 67.1
6 | CN(C)C1(C)c2ccccc2CCC1O (stereo unspecified) | 37.5
7 | CNC1(C)C(=O)CCc2ccccc21 (stereo unspecified) | 25.8
8 | CC1(N2CCCCC2)c2ccccc2CCC1O (stereo unspecified) | 21.6
9 | CC1(N)CCc2ccccc2C1=O (stereo unspecified) | 60.6
10 | CC1(N)c2ccccc2CCC1O (stereo unspecified) | 16.2
11 | CNC1(c2ccccc2Cl)CCCCC1=O (stereo unspecified) [KETAMINE] | 94.3
